Legend:
[1] = biological target: T1, Amyloid-beta precursor protein (Homo sapiens, UniProt P05067); experiment: Inhibition of gamma-secretase assessed as reduction of cell A-beta-40 level
[2] = biological target: T1, Amyloid-beta precursor protein; experiment: Inhibition of gamma-secretase assessed as reduction of membrane A-beta-40 level
Procedure, shortened: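 Membrane-based γ-secretase assay with Aβ40 as read-out; IC50 in nM, reported as means of two experiments.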

T1 sequence (P05067 whole entry): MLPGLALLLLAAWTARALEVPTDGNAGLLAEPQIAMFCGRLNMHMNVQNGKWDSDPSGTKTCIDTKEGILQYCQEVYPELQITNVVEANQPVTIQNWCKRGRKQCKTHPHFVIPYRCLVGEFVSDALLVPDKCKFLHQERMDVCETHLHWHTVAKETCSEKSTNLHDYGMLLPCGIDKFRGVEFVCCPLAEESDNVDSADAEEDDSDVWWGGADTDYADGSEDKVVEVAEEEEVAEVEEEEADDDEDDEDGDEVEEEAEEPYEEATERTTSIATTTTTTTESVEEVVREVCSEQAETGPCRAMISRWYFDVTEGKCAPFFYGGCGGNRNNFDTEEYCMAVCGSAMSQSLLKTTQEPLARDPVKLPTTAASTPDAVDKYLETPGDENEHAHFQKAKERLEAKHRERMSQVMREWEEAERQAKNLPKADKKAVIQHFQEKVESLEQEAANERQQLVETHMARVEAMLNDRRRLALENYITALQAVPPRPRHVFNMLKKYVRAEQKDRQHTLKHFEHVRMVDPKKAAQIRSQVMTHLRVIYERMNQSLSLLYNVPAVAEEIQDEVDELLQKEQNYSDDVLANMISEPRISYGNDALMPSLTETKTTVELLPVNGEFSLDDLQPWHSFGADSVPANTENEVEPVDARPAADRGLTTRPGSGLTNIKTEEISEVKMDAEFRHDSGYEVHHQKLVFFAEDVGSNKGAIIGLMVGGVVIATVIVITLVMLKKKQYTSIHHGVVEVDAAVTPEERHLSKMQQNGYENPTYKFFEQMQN

IC50 [1] [nM]	IC50 [2] [nM]	Structure (SMILES)
25	10	CC[C@@H]1CCC[C@H](C2(OC(=O)N3CCN(C(C)(C)CO)CC3)CC2)N1S(=O)(=O)c1ccc(F)cc1 [1-((2R,6R)-6-ethyl-1-(4-fluorophenylsulfonyl)piperidin-2-yl)cyclopropyl 4-(1-hydroxy-2-methylpropan-2-yl)piperazine-1-carboxylate]
20	9	CC[C@@H]1CCC[C@H](C2(OC(=O)N3CCC(CCO)(OC)CC3)CC2)N1S(=O)(=O)c1ccc(Cl)cc1 [1-((2R,6R)-1-(4-chlorophenylsulfonyl)-6-ethylpiperidin-2-yl)cyclopropyl 4-(2-hydroxyethyl)-4-methoxypiperidine-1-carboxylate]
144	29	CC[C@@H]1CCC[C@H](C2(OC(=O)N3CCC(N4CCCCC4)CC3)CC2)N1S(=O)(=O)c1cc(F)cc(F)c1 [1-((2R,6R)-1-(3,5-difluorophenylsulfonyl)-6-ethylpiperidin-2-yl)cyclopropyl 4-(piperidin-1-yl)piperidine-1-carboxylate]
–	0.3	O=C(OC1([C@H]2CCC[C@@H](c3cc(F)cc(F)c3)N2S(=O)(=O)c2ccc(Cl)cc2)CC1)N1CCC(N2CCCCC2)CC1 [1-((2R,6S)-1-(4-chlorophenylsulfonyl)-6-(3,5-difluorophenyl)piperidin-2-yl)cyclopropyl 4-(piperidin-1-yl)piperidine-1-carboxylate]
10	13	CC[C@@H]1CCC[C@H](C2(OC(=O)N3CCN(CCO)[C@@H](C)C3)CC2)N1S(=O)(=O)c1ccc(Cl)cc1 [(S)-1-((2R,6R)-1-(4-chlorophenylsulfonyl)-6-ethylpiperidin-2-yl)cyclopropyl 4-(2-hydroxyethyl)-3-methylpiperazine-1-carboxylate]

From BindingDB's records for doi:10.1016/j.bmcl.2007.08.013 (Schering-Plough Research Institute, 2007)
